Drawing on ChEMBL document CHEMBL4513216, “Probing the Open Global Health Chemical Diversity Library for Multistage-Active Starting Points for Next-Generation Antimalarials” (ACS Infect Dis, 2020), this text covers cytotoxicity for 97 molecules.

A short description of this data set: Toxicity liver stage against HepG2, at 10uM. It counts as cell-based. Also noted: test concentration 10 uM, cell line HepG2-A16-CD81EGFP. Conditions: human, HepG2-A16-CD81EGFP cells; read-out: INHIBITION
In short, it runs like this:
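Uninfected HepG2-A16-CD81EGFP cells, 3 × 10^3 per well, 1536-well, plated on prespotted compound at 10 μM final, parasite-free screening media added to match infected plates; puromycin 10 μM positive, DMSO 0.5% negative; run in parallel with 48 h PbLuc assay at 37 °C, 5% CO2; viability by CellTiter-Glo luminescence, normalized to controls.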

For the molecule `Cc1ccc(CN2CC[C@H]3[C@H]2CCN3S(C)(=O)=O)s1`, the cytotoxicity at 10 µM is 2.38%.

Regarding `Cc1ccsc1CN(C)Cc1nc2c(cnn2C)c(=O)[nH]1`, the cytotoxicity at 10 µM was -0.575%.

On to `CCN1CCn2c(C)cnc2C12CCN(C(=O)Cc1ccccc1)CC2`, for which the cytotoxicity at 10 µM was found to be 4.59%.

`O=C(CO)N1CCCn2nnc(Cn3cccn3)c2C1`: the cytotoxicity at 10 µM worked out at 6.59%.

With `O=C1CN(C(=O)C2CCCCC2)CC(O)CN1Cc1ccc(Cl)cc1` (configuration not stated), the cytotoxicity at 10 µM was determined as 6.02%.

As for `CC(=O)NC(C)C(=O)N(Cc1ccc(C)c(C)c1)C1CC1` (configuration not stated), the cytotoxicity at 10 µM was 8.77%.

Consider `C1CC(CN2C[C@@H]3C[C@@H](c4nnc(C5CC5)o4)O[C@@H]3C2)CCO1`, for which the cytotoxicity at 10 µM was found to be 6.58%.

With `Cc1ccc(NC(=O)Nc2cnc(N3CCN(C)CC3)nc2)c(Cl)c1`, the cytotoxicity at 10 µM worked out at 6.07%.

Regarding `CCn1nnc2cc(C(=O)N3CCCC3Cn3cc(C)cn3)ccc21` (configuration not stated), the cytotoxicity at 10 µM was -9.8%.

In the case of `CC(=O)N1CCCCC1c1nnc2n1CCNC2` (configuration not stated), the cytotoxicity at 10 µM amounted to 14.7%.

As to `Cn1c(CO[C@H]2CN(S(C)(=O)=O)C[C@H]2F)nc2ccccc21`, the cytotoxicity at 10 µM was -0.714%.

In the case of `COc1cc(N2CC3(CCN(S(C)(=O)=O)C3)C2)ncn1`, the cytotoxicity at 10 µM is 9.43%.

As to `O=C(CCN1CCCCO1)NCc1cn2c(n1)SCC2`, the cytotoxicity at 10 µM was found to be 6.49%.

For the molecule `O=C(c1cc(COc2ccc3c(c2)OCO3)[nH]n1)N1CCCC1`, the cytotoxicity at 10 µM is -0.526%.

`Cn1cc(C(C)(O)CNC(=O)c2cc(Br)cn2C)cn1` (configuration not stated): the cytotoxicity at 10 µM is -51.1%.

As for `CC(C)(C)c1n[nH]cc1CNC1CCC(O)CC1` (configuration not stated), the cytotoxicity at 10 µM is 2.33%.

With `CCc1nnc(CN(C)Cc2cccc(C(=O)Nc3cnn(C)c3)c2)o1`, the cytotoxicity at 10 µM was -5.54%.

In the case of `OC[C@H]1CCN(Cc2ccc3ccccc3n2)C[C@@H]1O`, the cytotoxicity at 10 µM was -6%.

With `CCS(=O)(=O)CCn1ccc(NC(=O)CCc2cccc(C)c2)n1`, the cytotoxicity at 10 µM was 2.94%.

Regarding `CCc1nc(CC(=O)N2CCOCC2c2ncon2)cs1` (configuration not stated), the cytotoxicity at 10 µM is -2.58%.

As for `Cn1ccc(C(=O)N2CCOC(c3ccc(C(N)=O)cn3)C2)n1` (configuration not stated), the cytotoxicity at 10 µM is -20%.

As to `CS(=O)(=O)c1snnc1C1CCN(Cc2cccc(O)c2)CC1`, the cytotoxicity at 10 µM was -8.91%.

For `Cn1ccnc1CN1CCC2(CC1)CC(NC(=O)c1ccccn1)CO2` (configuration not stated), the cytotoxicity at 10 µM is -2.05%.

Regarding `CCOC(=O)NC(CNC(=O)CCc1ccccn1)CC(C)C` (configuration not stated), the cytotoxicity at 10 µM is -4.61%.

Regarding `CCOCC1CN(c2ccc(C)nn2)Cc2nn(CC)cc21` (configuration not stated), the cytotoxicity at 10 µM was determined as 11.5%.

On to `COCCN(C)C(=O)Nc1ccc(C(=O)NCCC(=O)OC)cc1`, for which the cytotoxicity at 10 µM is 7.2%.

With `O=C(c1ccc(F)cc1F)N1C[C@@H]2CC[C@H]1CN(Cc1ccccc1)C2`, the cytotoxicity at 10 µM is 5.04%.

With `CCCn1nnnc1CSc1nccn1CC`, the cytotoxicity at 10 µM is -5.15%.

In the case of `O=C(O)c1cccnc1CN(Cc1ccsc1)C1CC1`, the cytotoxicity at 10 µM was found to be 3.7%.

For the molecule `CCOC(=O)CC1CCCCN1C(=O)c1cccc2ccnn12` (configuration not stated), the cytotoxicity at 10 µM was -105%.

Regarding `Cc1noc(C)c1CN(C)C(=O)c1ccc(C(N)=O)nc1`, the cytotoxicity at 10 µM was -4.24%.

With `Cn1ccnc1CN1CCC2(COCCN(Cc3ccsc3)C2)C1` (configuration not stated), the cytotoxicity at 10 µM is -9.81%.

`CCOC(=O)Cn1c(=O)[nH]c2cn(-c3ccccc3)c(=O)n21`: the cytotoxicity at 10 µM was 0.379%.

In the case of `COCc1ccc(CNC(=O)C2=NN(c3ccccc3)C(=O)CN2)cc1`, the cytotoxicity at 10 µM amounted to 26.7%.

In the case of `Cc1nonc1C(=O)N1CCCC(c2ncncc2-c2ccncc2)C1` (configuration not stated), the cytotoxicity at 10 µM was found to be 1.41%.

Consider `Cc1cc(C)cc(OCCN(C)C2CCOC2=O)c1` (configuration not stated), for which the cytotoxicity at 10 µM is -143%.

For the molecule `CC[C@H](C)[C@H](N)C(=O)N1CC(=O)c2sc(NC3CCCCC3)nc2C1`, the cytotoxicity at 10 µM was -13.7%.

Consider `CCCOC1CCCN(c2ncnc3c2CCN(C(=O)C2CC2)C3)C1` (configuration not stated), for which the cytotoxicity at 10 µM is 4.84%.

In the case of `O=C(Nc1ccc(Cl)cn1)c1cncc(C2CCNCC2)n1`, the cytotoxicity at 10 µM is -13.5%.

For `Cc1cccc(-c2nc(N)nc3c2CN(C(=O)c2cc(C)n[nH]2)C3C)c1` (configuration not stated), the cytotoxicity at 10 µM was 4.58%.

For the molecule `Cc1nc(N2CCCC2C(=O)NC(C)(C)CO)nc2ccccc12` (configuration not stated), the cytotoxicity at 10 µM came out at 0.215%.

Turning to `Cn1ccc(C(=O)NCCOc2ccc3c(c2)CCC3)cc1=O`, the cytotoxicity at 10 µM was determined as 3.68%.

Turning to `CN(C)Cc1nnc(C2CCCN(c3cc(C(F)(F)F)ccn3)C2)n1C` (configuration not stated), the cytotoxicity at 10 µM is -11.9%.

Take `Cc1nnc(CCNC(=O)Nc2ccc(S(C)(=O)=O)cc2)[nH]1`: the cytotoxicity at 10 µM came to 7.91%.

Consider `O=C(c1ccc(-c2ccoc2)nc1)N1CCCN(C2CCCCC2)CC1`, for which the cytotoxicity at 10 µM was 7.69%.

Consider `Cc1nn(C)c(N(C)C)c1CNCc1ccccc1CN(C)C`, for which the cytotoxicity at 10 µM is -0.553%.

For the molecule `CCn1ncc(Nc2[nH]cnc3nc(C)nc2-3)c1C`, the cytotoxicity at 10 µM is 3.26%.

With `OC(COCc1cccs1)Cn1cc(Br)cn1` (configuration not stated), the cytotoxicity at 10 µM turned out to be 1.91%.

Take `Cc1nc(CN2CCCC(CCc3ccc(F)c(F)c3)C2)c[nH]1` (configuration not stated): the cytotoxicity at 10 µM is -10.4%.

In the case of `CC(C)C(=O)N1CCC12CCCN(C(=O)c1ccnnc1)C2` (configuration not stated), the cytotoxicity at 10 µM is 7.8%.

With `COc1cc2c(nn1)CCN(Cc1ncc(C(C)(C)C)o1)C2`, the cytotoxicity at 10 µM was -6.44%.

Regarding `O=C([C@H]1C[C@H]2OCC[C@H]2N(C(=O)C2CCOCC2)C1)N1CCCCO1`, the cytotoxicity at 10 µM is -8.28%.

Regarding `CCCN1CCCn2nc(CNC(=O)CCc3scnc3C)cc2C1`, the cytotoxicity at 10 µM amounted to 1.47%.

`O=C(c1cc2ccccc2o1)N1CCN(Cn2cc(Cl)cn2)CC1`: the cytotoxicity at 10 µM turned out to be 9.31%.

For the molecule `Cc1cc(C(=O)N2CC[C@@H]3CN(c4ncccn4)CCO[C@@H]3C2)c(C)o1`, the cytotoxicity at 10 µM stood at 3.52%.

With `CN(Cc1cnn(C)c1)C(=O)NCCc1ccc2c(c1)OCCO2`, the cytotoxicity at 10 µM was -15.4%.

Take `Cc1ccc2[nH]c(C(=O)N3CCC4(CC3)C(=O)NCCN4C)nc2c1`: the cytotoxicity at 10 µM came to 1.43%.

For the molecule `CCn1c(Nc2ccccc2OC)nc2c(C)nn(C)c2c1=O`, the cytotoxicity at 10 µM is 15.8%.

Turning to `CN(C)C(=O)c1nc(CN2CC(Cc3ccccc3)CC2=O)no1` (configuration not stated), the cytotoxicity at 10 µM is -0.849%.

As for `CCCn1ncc(-c2ccnc(NC3CC(C)(C)NC(C)(C)C3)n2)c1C`, the cytotoxicity at 10 µM turned out to be 4.84%.

Consider `CCOCC1c2c(ncn2C)CCN1C(=O)c1cnc(C)cn1` (configuration not stated), for which the cytotoxicity at 10 µM was -108%.

With `CN(Cc1cnc(N)nc1)C(=O)C1CCN(C(=O)C2CCCC2)CC1`, the cytotoxicity at 10 µM was -1.42%.

Consider `Cc1noc(C)c1CN1CCc2ncnc(-c3ccccc3)c2CC1`, for which the cytotoxicity at 10 µM is -89.9%.

With `Cc1cc(C(=O)CN2CCN(c3cnccn3)CC2)c(C)n1C(C)C`, the cytotoxicity at 10 µM amounted to 7.36%.

Consider `Cc1cc(C2CCCN(C(=O)CN3CCN(C)CC3)C2)n[nH]1` (configuration not stated), for which the cytotoxicity at 10 µM was -4.18%.

Consider `Cc1ccc(-c2cc(C(=O)NCCC3=CCCCC3)[nH]n2)o1`, for which the cytotoxicity at 10 µM was -55.1%.

Consider `CCNC(c1cccnc1)c1ccc(F)cc1F` (configuration not stated), for which the cytotoxicity at 10 µM is -2.34%.

Regarding `O=c1n(CCSCCOc2ccc(Br)cc2)nc2ccccn12`, the cytotoxicity at 10 µM came to 10%.

As to `COc1cccc(C(CO)NC(=O)Cc2ccc(F)c(Br)c2)c1` (configuration not stated), the cytotoxicity at 10 µM was found to be 8.44%.

Take `CC(C)n1ccnc1CN1CCCN(C(=O)CC2C=CCC2)CC1` (configuration not stated): the cytotoxicity at 10 µM amounted to 3.08%.

Turning to `N#Cc1ccccc1N1CCN(C(=O)NCC(=O)N2CCCC2)CC1`, the cytotoxicity at 10 µM is -1.55%.

Turning to `CCc1nc(CCNC(=O)Nc2ccc(C(=O)NC)cc2)cs1`, the cytotoxicity at 10 µM is 7.51%.

On to `CC(C)OCCN1CCC(Nc2ncccn2)CC1`, for which the cytotoxicity at 10 µM was -1%.

Regarding `O=S(=O)(C1CC1)N1C[C@@H]2CN(Cc3cccs3)CCO[C@@H]2C1`, the cytotoxicity at 10 µM was -134%.

Take `O=C(NCC1CC1)c1cc(Br)cnc1N1CCCCC1`: the cytotoxicity at 10 µM turned out to be 3.1%.

On to `COc1cccc(CC(C)NC(=O)NCCc2cccnc2)c1` (configuration not stated), for which the cytotoxicity at 10 µM is -11%.

For the molecule `CC(C)NC(=O)C1CN(Cc2ccc(F)cc2)CC12CCOCC2` (configuration not stated), the cytotoxicity at 10 µM was found to be 3.86%.

Take `CNC(=O)c1cccc(NC(=O)NCc2ccccc2)c1C`: the cytotoxicity at 10 µM is -1.67%.

With `Cc1cccc(CN2CCC3(CC2)CC(c2cccnc2)C(=O)N3C)n1` (configuration not stated), the cytotoxicity at 10 µM worked out at 7.53%.

Take `Cc1nccn1CC1CCCN1S(=O)(=O)Cc1ccc(F)cc1` (configuration not stated): the cytotoxicity at 10 µM was -7.69%.

As for `Cn1ncc(CN2CCc3onc(-c4cccc(F)c4)c3C2)c1C1CC1`, the cytotoxicity at 10 µM was 1.31%.

`CN(CC(O)C1CC1)C(=O)Nc1cc(F)cc(Br)c1` (configuration not stated): the cytotoxicity at 10 µM is -3.85%.

For the molecule `N#Cc1cc2cc(Cl)cnc2nc1O`, the cytotoxicity at 10 µM worked out at 4.29%.

In the case of `COc1cc(-c2n[nH]c(CN)n2)cc(OC)c1OC`, the cytotoxicity at 10 µM was determined as 2.45%.

Turning to `CC(C)(CO)Nc1c(NCc2ccncc2)c(=O)c1=O`, the cytotoxicity at 10 µM was -3.97%.

In the case of `Cc1nc(CO[C@H]2CN(C(=O)c3cccn3C)[C@@H]3COC[C@H]23)cs1`, the cytotoxicity at 10 µM was -112%.

In the case of `CCN(Cc1ccncc1)S(C)(=O)=O`, the cytotoxicity at 10 µM was 14.4%.

Take `CC(NC(=O)COc1ccccc1I)C1CC1` (configuration not stated): the cytotoxicity at 10 µM is 2.72%.

With `Cc1ccnc(N2CCC(OCCN3CCCCC3)C2)n1` (configuration not stated), the cytotoxicity at 10 µM was -49.4%.

Regarding `COCCNC(=O)Nc1ccc(C(=O)N2CCSCC2)cc1C`, the cytotoxicity at 10 µM is -2.13%.

On to `CC(=O)N1CCC2(CC1)NC(=O)[C@H]1CN(Cc3cccnc3)C[C@H]12`, for which the cytotoxicity at 10 µM was -1.77%.

Turning to `CC(Cc1ccccn1)N(C)Cc1ccc2c(c1)CCO2` (configuration not stated), the cytotoxicity at 10 µM was -0.0105%.

On to `CN(C)Cc1nc(C(C)(C)NC(=O)c2cccc3ccccc23)no1`, for which the cytotoxicity at 10 µM was -1.8%.

Take `CC(=O)Nc1nc(CN2CCCC2Cn2cccn2)cs1` (configuration not stated): the cytotoxicity at 10 µM is -14.4%.

`COc1c(CNC2CCc3cc(F)ccc32)c(C(C)C)nn1C` (configuration not stated): the cytotoxicity at 10 µM was determined as 1.16%.

Regarding `CCc1cccc(OCCn2cccc(C#N)c2=O)c1`, the cytotoxicity at 10 µM worked out at 9.04%.

For `c1coc(CN2C[C@@H]3OCCN(CCN4CCCC4)[C@@H]3C2)c1`, the cytotoxicity at 10 µM is -1.52%.
